Experimental findings from ChEMBL document CHEMBL1671711, “Serum and cerebrospinal fluid levels of colistin in pediatric patients” (Antimicrob Agents Chemother, 2010) are described below.

Holding throughout (format): ADME, organism-based
What all share (set-up): route intravenous

For series [1], the system named is Serum. The experiment in a line: Drug level in pediatric patient serum with gram-negative bacterial infection before initiation of 16 mg/kg/day, iv administered every 8 hrs for 51 days by LS/MS/MS analysis. The settings on record: human, in vivo. The method in brief:
(§1)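 Trough sampling: blood was drawn immediately before the 20-min IV CMS infusion (every 8 h), and CSF was taken from EVD systems within 1 h before infusion. Samples were stored at −80°C and analysed by LC-MS-MS for colistin, and for CMS via acid hydrolysis with subtraction. CSF was diluted 1:1 with serum. Values are means of two days.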

Series [2] in a line: Drug level in pediatric patient cerebrospinal fluid with gram-negative bacterial infection assessed as Colistin level at 4.8 mg/kg/day, iv administered every 8 hrs for 7 days measured after 30 mins by LS/MS/MS analysis. Particulars: human, in vivo, 0.5 h. An outline of the steps:
(§2)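 Children (1 month to 14 years) received CMS in 30 to 50 ml normal saline by 20-min IV infusion every 8 h. CSF was taken from EVD systems alongside blood, after the end of infusion, and stored at −80°C. It was diluted 1:1 with serum, protein-precipitated, and analysed by LC-MS-MS for colistin A plus B against standards in pH 7.4 phosphate-buffered artificial-CSF Ringer with serum. Values are means of two days; course 1 was sampled once.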

A short description of series [3]: Ratio of drug level in cerebrospinal fluid to Serum of pediatric patient with gram-negative bacterial infection before initiation of 10.4 mg/kg/day, iv administered every 8 hrs for 46 days by LS/MS/MS analysis. The settings on record: human, csf. The method in brief:
(§3)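 Percentages are the ratio of mean CSF concentration to mean serum concentration from paired samples. Blood was drawn immediately before and 30 min after the 20-min IV CMS infusion (every 8 h); CSF came from EVD systems concurrently. Both were measured by LC-MS-MS, for colistin directly and for CMS after acid hydrolysis. Pairs were repeated on two days.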

Series [4] is described as follows: Ratio of drug level in cerebrospinal fluid to Serum of pediatric patient with gram-negative bacterial infection assessed as Colistin level at 10.4 mg/kg/day, iv administered every 8 hrs for 46 days by LS/MS/MS analysis. Particulars: human, csf. An outline of the steps: as §3
The nature of series [5]: Drug level in pediatric patient cerebrospinal fluid with gram-negative bacterial infection before initiation of 10.4 mg/kg/day, iv administered every 8 hrs for 46 days by LS/MS/MS analysis. Particulars: human, in vivo. The method in brief: as §1
In series [6] the test system is Serum. The experiment in a line: Drug level in pediatric patient serum with gram-negative bacterial infection before initiation of 16 mg/kg/day, iv administered every 8 hrs for 93 days by LS/MS/MS analysis. The settings on record: human, in vivo. The method in brief: as §1
The nature of series [7]: Drug level in pediatric patient cerebrospinal fluid with gram-negative bacterial infection assessed as Colistin level at 16 mg/kg/day, iv administered every 8 hrs for 93 days measured after 30 mins by LS/MS/MS analysis. Particulars: human, in vivo, 0.5 h. The method in brief: as §2
Series [8] deals with Serum. Briefly: Drug level in pediatric patient serum with gram-negative bacterial infection assessed as Colistin level at 18 mg/kg/day, iv administered every 8 hrs for 42 days measured after 30 mins by LS/MS/MS analysis. The settings on record: human, in vivo, 0.5 h. An outline of the steps:
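Blood was drawn 30 min after the end of the 20-min IV CMS infusion, given every 8 h. Serum was separated by centrifugation, stored at −80°C, and assayed by LC-MS-MS for colistin A plus B (interday CV <4.4%, accuracy within ±1.9%). Values are means of two sampling days; course 1 was sampled once.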

The subject of series [9] is Serum. The experiment in a line: Drug level in pediatric patient serum with gram-negative bacterial infection before initiation of 10.4 mg/kg/day, iv administered every 8 hrs for 46 days by LS/MS/MS analysis. The settings on record: human, in vivo. The method in brief:
as §1

The nature of series [10]: Ratio of drug level in cerebrospinal fluid to Serum of pediatric patient with gram-negative bacterial infection at 16 mg/kg/day, iv administered every 8 hrs for 93 days by LS/MS/MS analysis. The settings on record: human, csf. An outline of the steps:
as §3

A short description of series [11]: Drug level in pediatric patient cerebrospinal fluid with gram-negative bacterial infection before initiation of 4.8 mg/kg/day, iv administered every 8 hrs for 7 days by LS/MS/MS analysis. Particulars: human, in vivo. An outline of the steps: as §1
Series [12] is described as follows: Ratio of drug level in cerebrospinal fluid to Serum of pediatric patient with gram-negative bacterial infection at 10.4 mg/kg/day, iv administered every 8 hrs for 46 days by LS/MS/MS analysis. Particulars: human, csf. An outline of the steps:
as §3

Series [13] is described as follows: Ratio of drug level in cerebrospinal fluid to Serum of pediatric patient with gram-negative bacterial infection before initiation of 16 mg/kg/day, iv administered every 8 hrs for 93 days by LS/MS/MS analysis. Particulars: human, csf. An outline of the steps: as §3
The nature of series [14]: Drug level in pediatric patient cerebrospinal fluid with gram-negative bacterial infection assessed as Colistin level at 16 mg/kg/day, iv administered every 8 hrs for 51 days measured after 30 mins by LS/MS/MS analysis. The settings on record: human, in vivo, 0.5 h. An outline of the steps:
as §2

Series [15] in a line: Drug level in pediatric patient cerebrospinal fluid with gram-negative bacterial infection at 4.8 mg/kg/day, iv administered every 8 hrs for 7 days measured after 30 mins by LS/MS/MS analysis. The settings on record: human, in vivo, 0.5 h. The method in brief:
(§4)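 CMS was given by 20-min IV infusion in saline every 8 h, and CSF was taken from EVD systems after the end of infusion. The CSF–serum 1:1 mix was treated with 1 M H2SO4 for 15–20 min, then 1 M NaOH, then acetonitrile with 0.1% TFA. CMS was calculated as colistin after hydrolysis minus colistin before hydrolysis, by LC-MS-MS, with CMS controls of 0.25–18.5 μg/ml. Values are means of two days; course 1 was sampled once.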

The nature of series [16]: Drug level in pediatric patient cerebrospinal fluid with gram-negative bacterial infection before initiation of 16 mg/kg/day, iv administered every 8 hrs for 93 days by LS/MS/MS analysis. The settings on record: human, in vivo. An outline of the steps: as §1
Series [17] is described as follows: Ratio of drug level in cerebrospinal fluid to Serum of pediatric patient with gram-negative bacterial infection at 18 mg/kg/day, iv administered every 8 hrs for 42 days by LS/MS/MS analysis. The settings on record: human, csf. The method in brief: as §3
Series [18] can be described thus: Drug level in pediatric patient cerebrospinal fluid with gram-negative bacterial infection at 16 mg/kg/day, iv administered every 8 hrs for 93 days measured after 30 mins by LS/MS/MS analysis. Particulars: human, in vivo, 0.5 h. The method in brief: as §4
Series [19] in a line: Ratio of drug level in cerebrospinal fluid to Serum of pediatric patient with gram-negative bacterial infection assessed as Colistin level at 4.8 mg/kg/day, iv administered every 8 hrs for 7 days by LS/MS/MS analysis. Particulars: human, csf. An outline of the steps:
as §3

Series [20] deals with Serum. Briefly: Drug level in pediatric patient serum with gram-negative bacterial infection before initiation of 18 mg/kg/day, iv administered every 8 hrs for 42 days by LS/MS/MS analysis. Particulars: human, in vivo. An outline of the steps:
as §1

Series [21] in a line: Drug level in pediatric patient cerebrospinal fluid with gram-negative bacterial infection assessed as Colistin level at 18 mg/kg/day, iv administered every 8 hrs for 42 days measured after 30 mins by LS/MS/MS analysis. The settings on record: human, in vivo, 0.5 h. The method in brief: as §2
Series [22] in a line: Ratio of drug level in cerebrospinal fluid to Serum of pediatric patient with gram-negative bacterial infection before initiation of 16 mg/kg/day, iv administered every 8 hrs for 51 days by LS/MS/MS analysis. The settings on record: human, csf. An outline of the steps:
as §3

For the sequence COLISTIN, the Drug uptake in the series with Serum [1] was found to be 0.93 µg/mL; in [2], 0.06 µg/mL; in series [5], 0.03 µg/mL; in the series with Serum [6], 0.75 µg/mL; in series [7], 0.46 µg/mL; with Serum [8], 2.2 µg/mL. Also, the Drug uptake in the series on Serum [9] came out at 0.84 µg/mL; in series [11], 0.06 µg/mL; in series [14], 0.11 µg/mL; in series [15], 0.06 µg/mL; in [16] it was 0.38 µg/mL; in series [18], 0.26 µg/mL. Further, the Drug uptake in the series with Serum [20] stood at 6.11 µg/mL; in [21] it was 0.07 µg/mL. Further, the Ratio in [3] is on record as 3.1%; in [4], 3.4%; in series [10], 3.1%; in [12], 0.2%; in series [13] it was 50.9%; in series [17], 0.4%. Also, the results for the Ratio in series [19] and in series [22] were 19.3% and 9.9%, respectively.
